According to ChEMBL document CHEMBL4020842, “Discovery of N1-(4-((7-Cyclopentyl-6-(dimethylcarbamoyl)-7 H-pyrrolo[2,3- d]pyrimidin-2-yl)amino)phenyl)- N8-hydroxyoctanediamide as a Novel Inhibitor Targeting Cyclin-dependent Kinase 4/9 (CDK4/9) and Histone Deacetlyase1 (HDAC1) against Malignant Cancer” (J Med Chem, 2018):
Active and inactive are the calls of the source. The rule behind the calls is not given here.

Columns and labels:
A549 [1] = assay: Induction of apoptosis in human A549 cells assessed as late apoptotic cells at 1 uM after 48 hrs by annexin V-FITC/propidium iodide staining based flow cytometry (reference value: 0.88%); type: functional
A549 [2] = assay: Induction of apoptosis in human A549 cells assessed as live cells at 1 uM after 48 hrs by annexin V-FITC/propidium iodide staining based flow cytometry (reference value: 92.7%); type: functional
NCI-H460 [3] = assay: Induction of apoptosis in human NCI-H460 cells assessed as live cells at 1 uM after 48 hrs by annexin V-FITC/propidium iodide staining based flow cytometry (reference value: 97.3%); type: functional
NCI-H460 [4] = assay: Induction of apoptosis in human NCI-H460 cells assessed as late apoptotic cells at 10 uM after 48 hrs by annexin V-FITC/propidium iodide staining based flow cytometry (reference value: 1.29%); type: functional
T47D [5] = assay: Induction of apoptosis in human T47D cells assessed as early apoptotic cells at 5 uM after 48 hrs by annexin V-FITC/propidium iodide staining based flow cytometry (reference value: 7.7%); type: functional
T47D [6] = assay: Induction of apoptosis in human T47D cells assessed as late apoptotic cells at 1 uM after 48 hrs by annexin V-FITC/propidium iodide staining based flow cytometry (reference value: 6.16%); type: functional
T47D [7] = assay: Induction of apoptosis in human T47D cells assessed as live cells at 1 uM after 48 hrs by annexin V-FITC/propidium iodide staining based flow cytometry (reference value: 85.3%); type: functional
MDA-MB-231 [8] = assay: Induction of apoptosis in human MDA-MB-231 cells assessed as necrotic cells at 10 uM after 48 hrs by annexin V-FITC/propidium iodide staining based flow cytometry (reference value: […]); type: functional
T47D [9] = assay: Cell cycle arrest in human T47D cells assessed as decrease in S-phase at 625 nM after 24 hrs by propidium iodide staining based flow cytometry; type: functional
Method in brief: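 Cells were exposed for 24 h to a range of concentrations (625 nM, 2.5 and 10 µM), with DMSO vehicle as control. They were then stained with propidium iodide and analysed by flow cytometry to obtain the percentages of cells in G0/G1, S and G2 phases.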

[10] = molecular target: CDK6/cyclin D3 (Homo sapiens) (UniProt P30281+Q00534); assay: Inhibition of recombinant human full length N-terminal 6His-tagged CDK6/N-terminal GST-tagged Cyclin-D3 co-expressed in sf21 cells at 1 uM using histone H1 substrate in presence of [gamma33P]ATP after 10 mins by scintillation counting method relative to control
[11] = molecular target: CDK4/Cyclin D3 (Homo sapiens) (UniProt P11802+P30281); assay: Inhibition of recombinant human full length N-terminal GST-tagged CDK4/Cyclin-D3 co-expressed in baculovirus infected sf21 cells at 1 uM using Rb substrate in presence of [gamma33P]ATP after 10 mins by scintillation counting method relative to control
Hep 3B2 [12] = assay: Induction of apoptosis in human Hep3B cells assessed as late apoptotic cells at 10 uM after 48 hrs by annexin V-FITC/propidium iodide staining based flow cytometry (reference value: 5.25%); type: functional
Hep 3B2 [13] = assay: Induction of apoptosis in human Hep3B cells assessed as late apoptotic cells at 5 uM after 48 hrs by annexin V-FITC/propidium iodide staining based flow cytometry (reference value: 5.25%); type: functional
NCI-H460 [14] = assay: Induction of apoptosis in human NCI-H460 cells after 48 hrs by annexin V-FITC/propidium iodide staining based flow cytometry; type: functional, cell-based
A549 [15] = assay: Induction of apoptosis in human A549 cells after 48 hrs by annexin V-FITC/propidium iodide staining based flow cytometry; type: functional, cell-based
HepG2 [16] = assay: Downregulation of CDK4 protein expression in human HepG2 cells after 48 hrs by Western blot method; type: functional, cell-based
Hep 3B2 [17] = assay: Downregulation of CDK4 protein expression in human Hep3B cells after 48 hrs by Western blot method; type: functional, cell-based
Histone deacetylase 1 [18] = molecular target: T1, Histone deacetylase 1 (Homo sapiens, UniProt Q13547); assay: Inhibition of HDAC1 in human HepG2 cells assessed as increase in acetylated-histone H3 level at 1 to 5 uM after 48 hrs by Western blot method; type: cell-based
MDA-MB-231 [19] = assay: Induction of apoptosis in human MDA-MB-231 cells assessed as reduction in Bcl2 protein expression after 48 hrs by Western blot method; type: functional, cell-based
Method in brief: (§1)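 Cells were treated with or without test agent, alongside a control, for 48h. They were then lysed and analysed by Western blot for Bcl-2 protein and cleaved caspase 3.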

HepG2 [20] = assay: Induction of apoptosis in human HepG2 cells assessed as reduction in Bcl2 protein expression after 48 hrs by Western blot method; type: functional, cell-based; method in brief: as §1
T47D [21] = assay: Induction of apoptosis in human T47D cells assessed as caspase-3 cleavage after 48 hrs by Western blot method; type: functional, cell-based; method in brief: as §1
NCI-H460 [22] = assay: Induction of apoptosis in human NCI-H460 cells assessed as caspase-3 cleavage after 48 hrs by Western blot method; type: functional, cell-based; method in brief: as §1
A549 [23] = assay: Induction of apoptosis in human A549 cells assessed as caspase-3 cleavage after 48 hrs by Western blot method; type: functional, cell-based
Method in brief: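 Cells were treated with or without compound and control for 48 h, then lysed. Bcl-2 and cleaved caspase 3 were assessed by Western blot.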

Histone deacetylase 1 [24] = molecular target: T1, Histone deacetylase 1; assay: Inhibition of HDAC1 in human NCI-H460 cells assessed as increase in p53 phosphorylation at Ser15 residue at 1 to 5 uM after 48 hrs by Western blot method; type: cell-based
Histone deacetylase 1 [25] = molecular target: T1, Histone deacetylase 1; assay: Inhibition of HDAC1 in human A549 cells assessed as increase in p53 phosphorylation at Ser15 residue at 1 to 5 uM after 48 hrs by Western blot method; type: cell-based
Histone deacetylase 1 [26] = molecular target: T1, Histone deacetylase 1; assay: Inhibition of HDAC1 in human Hep3B cells assessed as increase in p53 phosphorylation at Ser15 residue at 1 to 5 uM after 48 hrs by Western blot method; type: cell-based
[27] = Cmax in Sprague-Dawley rat at 20 mg/kg, iv administered as single dose by HPLC analysis; type: ADME, organism-based; set-up: dose 20 mg/kg, route intravenous; details: in vivo
[28] = Bioavailability in Sprague-Dawley rat at 20 mg/kg, ip administered as single dose by HPLC analysis; type: ADME, organism-based; details: in vivo
[29] = Cmax in Sprague-Dawley rat at 20 mg/kg, po administered as single dose by HPLC analysis; type: ADME, organism-based; set-up: dose 20 mg/kg, route oral; details: in vivo
[30] = Oral bioavailability in Sprague-Dawley rat at 20 mg/kg administered as single dose by HPLC analysis; type: ADME, organism-based; details: in vivo
4T1 = assay: Antitumor activity against mouse Fluc-labeled 4T1 cells implanted in Balb/c mouse assessed as tumor growth inhibition administered ip daily for 18 days measured after 8 to 25 days by bioluminescence assay; type: functional, organism-based
Method in brief: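 Luciferase (Fluc) reporter introduced into 4T1 cells by lentiviral transduction. Cells implanted orthotopically into mammary fat pads of female BALB/c mice aged 6–8 weeks. Once tumours averaged 100 mm3, dosing was daily by IP injection. Bioluminescence imaging was done at days 8 and 25 to reflect viable tumour cell number. Tumour weight was recorded at study end.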

Mus musculus = assay: Downregulation of Bcl2 level in tumor of Balb/c mouse implanted with mouse Fluc-labeled 4T1 cells at 90 to 130 mg/kg, […] daily for 18 days by immunohistochemical analysis; type: functional, organism-based

T1 sequence (Q13547 whole entry): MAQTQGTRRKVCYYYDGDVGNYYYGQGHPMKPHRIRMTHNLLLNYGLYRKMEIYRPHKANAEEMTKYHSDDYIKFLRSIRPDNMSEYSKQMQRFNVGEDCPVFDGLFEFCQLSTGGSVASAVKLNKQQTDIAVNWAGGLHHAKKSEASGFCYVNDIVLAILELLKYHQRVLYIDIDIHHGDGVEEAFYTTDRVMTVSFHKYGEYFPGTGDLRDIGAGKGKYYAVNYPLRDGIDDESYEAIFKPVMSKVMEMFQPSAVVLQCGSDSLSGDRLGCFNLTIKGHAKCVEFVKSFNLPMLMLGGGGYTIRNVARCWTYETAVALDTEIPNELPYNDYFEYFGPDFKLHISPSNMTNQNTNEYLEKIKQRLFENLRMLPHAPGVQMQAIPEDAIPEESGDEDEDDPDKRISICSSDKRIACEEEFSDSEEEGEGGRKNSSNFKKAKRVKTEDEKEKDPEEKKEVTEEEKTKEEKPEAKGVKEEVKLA

## CN(C)C(=O)c1cc2cnc(Nc3ccc(NC(=O)CCCCCCC(=O)NO)cc3)nc2n1C1CCCC1
A549 [1]
  Activity: 1.93%
A549 [2]
  Activity: 90.9%
NCI-H460 [3]
  Activity: 97%
NCI-H460 [4]
  Activity: 10.9%
T47D [5]
  Activity: 14.1%
T47D [6]
  Activity: 6.48%
T47D [7]
  Activity: 88.3%
MDA-MB-231 [8]
  Activity: 1.21%
T47D [9]
  Activity: Active
[10]
  inhibition: 70%
[11]
  inhibition: 101%
Hep 3B2 [12]
  Activity: 15%
Hep 3B2 [13]
  Activity: 10.4%
NCI-H460 [14]
  Activity: Dose-dependent effect
A549 [15]
  Activity: Dose-dependent effect
HepG2 [16]
  Activity: Dose-dependent effect
Hep 3B2 [17]
  Activity: Dose-dependent effect
Histone deacetylase 1 [18]
  inhibition: Active
MDA-MB-231 [19]
  Activity: Active
HepG2 [20]
  Activity: Active
T47D [21]
  Activity: Active
NCI-H460 [22]
  Activity: Active
A549 [23]
  Activity: Active
Histone deacetylase 1 [24]
  inhibition: Active
Histone deacetylase 1 [25]
  inhibition: Active
Histone deacetylase 1 [26]
  inhibition: Active
[27]
  Cmax: 3850 ng/mL
[28]
  bioavailability: 34.7%
[29]
  Cmax: 137 ng/mL
[30]
  bioavailability: 18.4%
4T1
  TGI: Dose-dependent effect
Mus musculus
  Activity: Active
